Measurements taken from ChEMBL document CHEMBL1143334, “Peri-substituted hexahydro-indolones as novel, potent and selective human EP3 receptor antagonists” (Bioorg Med Chem Lett, 2009).

Experiments:
[1] = Metabolic stability in rat liver microsomes after 30 mins; type: ADME, Microsome; settings: read-out: Stability
In short: (§1)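 Compound was incubated 30 min with liver microsomes from each species. Percent parent remaining was measured by LC/MS/MS.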

[2] = target: T1, Prostaglandin E2 receptor EP3 subtype (Homo sapiens) (UniProt P43115); experiment: Ratio of IC50 for human EP3 receptor in presence of 10% human serum to IC50 for human EP3 receptor in buffer
T1 sequence (whole entry): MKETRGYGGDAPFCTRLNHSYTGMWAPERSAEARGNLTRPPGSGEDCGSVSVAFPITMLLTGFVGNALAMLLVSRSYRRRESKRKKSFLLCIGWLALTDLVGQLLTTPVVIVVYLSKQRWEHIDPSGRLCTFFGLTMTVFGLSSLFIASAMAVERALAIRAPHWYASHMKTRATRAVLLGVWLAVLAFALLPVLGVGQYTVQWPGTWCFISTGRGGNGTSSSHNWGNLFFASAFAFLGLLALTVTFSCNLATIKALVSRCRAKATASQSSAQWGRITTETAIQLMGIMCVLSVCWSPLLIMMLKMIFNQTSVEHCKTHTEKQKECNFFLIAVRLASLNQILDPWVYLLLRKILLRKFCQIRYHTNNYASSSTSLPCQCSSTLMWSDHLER
In short: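 Displacement of [3H]-PGE2 from human EP3 membrane preparations was run both with 10% human serum and in buffer alone. Fold-shift is IC50 with serum divided by IC50 in buffer.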

[3] = Metabolic stability in human liver microsomes after 30 mins; type: ADME, Microsome; settings: read-out: Stability; in short: as §1
[4] = target: T2, Prostaglandin E2 receptor EP3 subtype (Homo sapiens, UniProt P43115); experiment: Displacement of [3H]PGE2 from human EP3 receptor
T2 sequence (P43115 whole entry): T1 sequence (whole entry)
In short: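 Displacement of [3H]-PGE2 from human EP3 receptor membrane preparations was run in buffer. IC50 values come from at least three experiments each.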

[5] = target: T2, Prostaglandin E2 receptor EP3 subtype; experiment: Antagonist activity at human EP3 receptor expressed in CHO-K1 cells assessed as reversal of inhibition of forskolin-induced cAMP production; type: functional, cell-based
In short: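 CHO-K1 cells stably expressing human EP3 were exposed to increasing test compound concentrations for 10 min at 37 °C, with 5 μM forskolin plus 5 nM PGE2 present. Read-out was the block of PGE2's inhibition of the forskolin-induced cAMP rise, giving IC50.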

Row | SMILES | remaining at 0.5 h [1] [%] | fold change (FC) [2] | remaining at 0.5 h [3] [%] | IC50 [4] [nM] | IC50 [5] [nM]
1 | CC12CCCC(/C=C/C(=O)NS(=O)(=O)c3cc(Cl)cc(Cl)c3)=C1N(Cc1ccc(Cl)cc1Cl)C(=O)C2 (stereo not drawn) | 62 | 61.2 | 70 | 9.8 | 
2 | CC12CCCC(/C=C/C(=O)NS(=O)(=O)c3ccc(F)c(F)c3)=C1N(Cc1ccc(Cl)cc1Cl)C(=O)C2 (stereo not drawn) |  | 18 |  | 3.4 | 
3 | CC12CCCC(/C=C/C(=O)NS(=O)(=O)c3ccc(Cl)s3)=C1N(Cc1ccc(Cl)cc1Cl)C(=O)C2 (stereo not drawn) | 68 | 6.9 | 75 | 13.4 | 
4 | CC12CCCC(/C=C/C(=O)NS(=O)(=O)c3cccs3)=C1N(Cc1ccc(Cl)cc1Cl)C(=O)C2 (stereo not drawn) | 79 | 25.2 | 78 | 57.2 | 
5 | CC12CCCC(/C=C/C(=O)NS(=O)(=O)c3cc(Cl)cc(Cl)c3)=C1N(Cc1ccc(F)c(F)c1)C(=O)C2 (stereo not drawn) | 45 | 26.8 | 68 | 5.6 | 3.2
6 | COc1cccc(CN2C(=O)CC3(C)CCCC(/C=C/C(=O)NS(=O)(=O)c4cc(F)c(F)cc4F)=C23)c1 (stereo not drawn) | 84 | 6.2 | 76 | 5.6 | 
7 | CC12CCCC(/C=C/C(=O)NS(=O)(=O)c3ccc(F)cc3)=C1N(Cc1ccc(Cl)cc1Cl)C(=O)C2 (stereo not drawn) | 64 | 21.2 | 70 | 15.2 | 
8 | CC12CCCC(/C=C/C(=O)NS(=O)(=O)c3cc(Cl)c(Cl)s3)=C1N(Cc1cccc(Cl)c1Cl)C(=O)C2 (stereo not drawn) | 69 | 6.6 | 80 | 4.4 | 1.7
9 | COC(=O)C12CCCC(/C=C/C(=O)NS(=O)(=O)c3ccc(F)c(F)c3)=C1N(Cc1ccc(Cl)cc1Cl)C(=O)C2 (stereo not drawn) |  | 22 |  | 20.6 | 
10 | CC12CCCC(/C=C/C(=O)NS(=O)(=O)c3cc(Cl)c(Cl)s3)=C1N(Cc1cccc(Cl)c1)C(=O)C2 (stereo not drawn) |  | 16.3 |  | 2.2 | 
11 | CC12CCCC(/C=C/C(=O)NS(=O)(=O)c3cc(F)cc(F)c3)=C1N(Cc1cccc(Cl)c1Cl)C(=O)C2 (stereo not drawn) |  | 33.7 |  | 3.8 | 
12 | CC12CCCC(/C=C/C(=O)NS(=O)(=O)c3ccc(F)c(F)c3)=C1N(Cc1cccc(Cl)c1Cl)C(=O)C2 (stereo not drawn) |  | 7.8 |  | 3.4 | 3.5
13 | CC12CCCC(CCC(=O)NS(=O)(=O)c3cc(F)c(F)cc3F)=C1N(Cc1ccc(F)c(F)c1)C(=O)C2 (stereo not drawn) |  | 33.2 |  | 1.8 | 
14 | COC(=O)C12CCCC(/C=C/C(=O)NS(=O)(=O)c3cc(Cl)c(Cl)s3)=C1N(Cc1ccc(F)c(F)c1)C(=O)C2 (stereo not drawn) |  | 308 |  | 29.9 | 
15 | C[C@]12CCC[C@@H](CCC(=O)NS(=O)(=O)c3cc(F)c(F)cc3F)[C@H]1N(Cc1ccc(F)c(F)c1)C(=O)C2 |  | 25.7 |  | 557 | 
16 | CC12CCCC(/C=C/C(=O)NS(=O)(=O)c3ccc(F)c(F)c3)=C1N(Cc1ccc(F)cc1)C(=O)C2 (stereo not drawn) |  | 15.9 |  | 2.5 | 
17 | COc1cccc(CN2C(=O)CC3(C)CCCC(/C=C/C(=O)NS(=O)(=O)c4cc(F)cc(F)c4)=C23)c1 (stereo not drawn) |  | 62.4 |  | 5.6 | 
18 | COC(=O)C12CCCC(/C=C/C(=O)NS(=O)(=O)c3cc(F)c(F)cc3F)=C1N(Cc1ccc(Cl)cc1Cl)C(=O)C2 (stereo not drawn) |  | 47.1 |  | 11.2 | 
19 | CC12CCCC(/C=C/C(=O)NS(=O)(=O)c3cc(F)cc(F)c3)=C1N(Cc1ccc(F)c(F)c1)C(=O)C2 (stereo not drawn) |  | 217 |  | 9.2 | 
20 | CC12CCCC(/C=C/C(=O)NS(=O)(=O)c3cc(Cl)c(Cl)s3)=C1N(Cc1ccc(Cl)cc1Cl)C(=O)C2 (stereo not drawn) | 60 | 38.4 | 58 | 2.3 | 
21 | CC12CCCC(/C=C/C(=O)NS(=O)(=O)c3cc(Cl)c(Cl)s3)=C1N(Cc1cccc(F)c1)C(=O)C2 (stereo not drawn) | 18 | 8.2 | 67 | 9.5 | 
